A value given as a limit tells only on which side of the number the result lay.

Data set [1] deals with Plasmodium falciparum. Briefly: Antiplasmodial activity against chloroquine-sensitive Plasmodium falciparum 3D7 assessed as parasite growth inhibition. The format is functional, organism-based. The essentials:
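In vitro growth inhibition of P. falciparum 3D7. IC50 reported in µM, with 20 µM as the highest concentration tested.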

Data set [2] can be described thus: Cytotoxicity against human HeLa cells assessed as cell viability at 20 uM relative to control. The note with it: read-out: Activity. The format is cell-based. A digest of the protocol:
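Mammalian HeLa cells incubated with test compound at a single 20 µM concentration. Read-out is the percentage of viable cells remaining after incubation.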

For data set [3], the system named is Plasmodium falciparum. As to the kind of experiment: Antimalarial activity against synchronized ring stage chloroquine-sensitive Plasmodium falciparum assessed as parasite growth inhibition incubated for 48 hrs in presence of 10% human plasma by hypoxanthine assay. In kind it is functional, organism-based.

For the molecule `COc1nc2cc(C)cc(C)c2cc1CNCc1ccncc1`, in the data set with Plasmodium falciparum [1], the IC50 was 12 µM. Besides, the viability at 20 µM in data set [2] is 60.7%.

Consider `COc1ccc2nc(Cl)c(CN(Cc3cccs3)Cc3cc4cc(C)ccc4nc3OC)cc2c1`, for which the IC50 in the data set with Plasmodium falciparum [1] stood at 13.4 µM. The viability at 20 µM in data set [2] worked out at 103%.

On to `Cc1ccc2nc(Cl)c(CN(Cc3cccnc3)Cc3cc4c(C)cc(C)cc4nc3Cl)cc2c1`, for which the IC50 in the data set with Plasmodium falciparum [1] amounted to 7.6 µM. The viability at 20 µM in data set [2] was determined as 80.3%.

Regarding `COc1nc2ccccc2cc1CN(Cc1cccnc1)Cc1cc2cc(C)ccc2nc1Cl`, the IC50 in the data set on Plasmodium falciparum [1] worked out at 9.8 µM. Besides, in data set [2], the viability at 20 µM was determined as 98.3%.

Consider `COc1ccc2nc(OC)c(CNCc3cccs3)cc2c1`, for which the concentration for half-maximal inhibition (IC50) in the data set with Plasmodium falciparum [1] was above 20 µM. Moreover, the viability at 20 µM in data set [2] was determined as 93.2%.

On to `COc1nc2cc(C)cc(C)c2cc1CN(Cc1cccs1)Cc1cc2cc(C)ccc2nc1Cl`, for which, in the data set on Plasmodium falciparum [1], the IC50 was above 20 µM. Moreover, the viability at 20 µM in data set [2] amounted to 86%.

For `Fc1ccc2nc(Cl)c(CN(Cc3ccccn3)Cc3cc4cc(F)ccc4nc3Cl)cc2c1`, the IC50 in the data set with Plasmodium falciparum [1] was found to be 9.8 µM. In addition, the viability at 20 µM in data set [2] came out at 98.7%.

With `COc1ccc2nc(OC)c(CN(Cc3cccs3)Cc3cc4cc(C)ccc4nc3Cl)cc2c1`, in the data set on Plasmodium falciparum [1], the IC50 was determined as 0.93 µM. For the same molecule, the viability at 20 µM in data set [2] turned out to be 99.2%.

Turning to `COc1nc2ccccc2cc1CN(Cc1ccccn1)Cc1cc2ccccc2nc1OC`, in the data set on Plasmodium falciparum [1], the IC50 is 3.5 µM. Further, in data set [2], the viability at 20 µM is 89%.

Consider `COc1nc2ccccc2cc1CNCc1ccccn1`, for which the IC50 in the data set with Plasmodium falciparum [1] was 1.4 µM. Moreover, in data set [2], the viability at 20 µM was 44.3%.

Take `COc1nc2ccc(F)cc2cc1CN(Cc1cccs1)Cc1cc2cc(C)ccc2nc1Cl`: the IC50 in the data set on Plasmodium falciparum [1] stood at 11.3 µM. Further, the viability at 20 µM in data set [2] came out at 95.2%.

With `COc1nc2ccc(F)cc2cc1CNCc1cccnc1`, the IC50 in the data set on Plasmodium falciparum [1] was determined as 17.9 µM. Also, the viability at 20 µM in data set [2] is 97.2%.

For the molecule `COc1nc2ccc(Cl)cc2cc1CNCc1cccnc1`, the IC50 with Plasmodium falciparum [1] came out at 16.8 µM. Also, the viability at 20 µM in data set [2] came out at 100%.

For the molecule `COc1nc2cc(C)cc(C)c2cc1CN(Cc1cccnc1)Cc1cc2cc(C)ccc2nc1Cl`, the IC50 with Plasmodium falciparum [1] came to 12.3 µM. In data set [2], the viability at 20 µM is 77.6%.

Turning to `COc1nc2ccccc2cc1CNCc1ccncc1`, the IC50 with Plasmodium falciparum [1] stood at 2.1 µM. The viability at 20 µM in data set [2] stood at 69.9%.

For `COc1nc2ccc(C)cc2cc1CN(Cc1cccs1)Cc1cc2cc(C)ccc2nc1Cl`, the IC50 in the data set with Plasmodium falciparum [1] came to 12.6 µM. In data set [2], the viability at 20 µM turned out to be 87.9%.

On to `COc1nc2ccccc2cc1CN(Cc1ccco1)Cc1cc2cc(C)ccc2nc1Cl`, for which the IC50 in the data set with Plasmodium falciparum [1] came out at 12.8 µM. Besides, the viability at 20 µM in data set [2] is 84.4%.

Take `COc1nc2cc(C)cc(C)c2cc1CN(Cc1ccccn1)Cc1cc2c(C)cc(C)cc2nc1OC`: in the data set with Plasmodium falciparum [1], the IC50 was determined as 2.8 µM. For the same molecule, the viability at 20 µM in data set [2] amounted to 90.1%.

As for `COc1nc2ccc(F)cc2cc1CNCc1cccs1`, in the data set with Plasmodium falciparum [1], the IC50 is above 20 µM. In addition, the viability at 20 µM in data set [2] worked out at 93.5%.

For `COc1nc2ccc(C)cc2cc1CN(Cc1ccccn1)Cc1cc2cc(C)ccc2nc1OC`, in the data set with Plasmodium falciparum [1], the IC50 was above 20 µM. Also, the viability at 20 µM in data set [2] is 93.3%.

Turning to `Clc1nc2ccccc2cc1CNCc1ccncc1`, in the data set on Plasmodium falciparum [1], the IC50 is 2.3 µM. Moreover, the viability at 20 µM in data set [2] was found to be 73.7%.

As to `COc1nc2ccccc2cc1CNCc1ccco1`, the IC50 in the data set on Plasmodium falciparum [1] is above 20 µM. In addition, in data set [2], the viability at 20 µM amounted to 88.9%.

Regarding `COc1ccc2nc(Cl)c(CN(Cc3cccs3)Cc3cc4c(C)cc(C)cc4nc3OC)cc2c1`, the IC50 with Plasmodium falciparum [1] is above 20 µM. For the same molecule, in data set [2], the viability at 20 µM was determined as 85.4%.

As for `COc1nc2ccc(C)cc2cc1CNCc1cccnc1`, the IC50 in the data set with Plasmodium falciparum [1] stood at 13.4 µM. In addition, the viability at 20 µM in data set [2] came to 99.5%.

`Cc1ccc2nc(Cl)c(CN(Cc3ccccn3)Cc3cc4cc(C)ccc4nc3Cl)cc2c1`: in the data set on Plasmodium falciparum [1], the IC50 is above 20 µM. Further, in data set [2], the viability at 20 µM was found to be 93%.

For `Clc1nc2ccccc2cc1CNCc1ccccn1`, the IC50 in the data set with Plasmodium falciparum [1] was above 20 µM. Further, in data set [2], the viability at 20 µM came to 65.6%.

Turning to `COc1nc2ccc(C)cc2cc1CNCc1cccs1`, in the data set with Plasmodium falciparum [1], the IC50 is above 20 µM. Besides, in data set [2], the viability at 20 µM was found to be 99.7%.

Turning to `COc1nc2cc(C)cc(C)c2cc1CNCc1ccccn1`, in the data set on Plasmodium falciparum [1], the IC50 came to 0.23 µM. For the same molecule, the viability at 20 µM in data set [2] came to 56.7%.

`COc1nc2ccccc2cc1CNCc1cccnc1`: the 50% inhibitory concentration (IC50) with Plasmodium falciparum [1] was 13.4 µM. Further, the viability at 20 µM in data set [2] amounted to 89.9%.

Turning to `Clc1ccc2nc(Cl)c(CN(c3ccccc3)c3nnc(-c4ccccc4)o3)cc2c1`, the IC50 in the data set on Plasmodium falciparum [3] was 0.089 µM.

Consider `COc1ccc2nc(OC)c(CNCc3cccnc3)cc2c1`, for which the IC50 with Plasmodium falciparum [1] was found to be 12.8 µM. In addition, the viability at 20 µM in data set [2] is 100%.

With `COc1nc2cc(C)cc(C)c2cc1CNCc1cccnc1`, the IC50 in the data set with Plasmodium falciparum [1] is above 20 µM. Further, the viability at 20 µM in data set [2] came out at 76.7%.

Turning to `COc1nc2ccc(F)cc2cc1CN(Cc1cccnc1)Cc1cc2cc(C)ccc2nc1Cl`, in the data set with Plasmodium falciparum [1], the IC50 turned out to be 9.6 µM. Besides, the viability at 20 µM in data set [2] stood at 92.6%.

Turning to `Oc1ccc2nc(Cl)c(CN(Cc3ccccn3)Cc3cc4cc(O)ccc4nc3Cl)cc2c1`, the IC50 in the data set with Plasmodium falciparum [1] was determined as 2.5 µM. Besides, the viability at 20 µM in data set [2] was determined as 88.8%.

For the molecule `COc1nc2ccccc2cc1CNCc1cccs1`, the IC50 in the data set on Plasmodium falciparum [1] was above 20 µM. Moreover, the viability at 20 µM in data set [2] came out at 89.9%.

`COc1nc2ccccc2cc1CN(Cc1ccccn1)Cc1cc2ccccc2nc1Cl`: in the data set with Plasmodium falciparum [1], the IC50 is above 20 µM. For the same molecule, the viability at 20 µM in data set [2] is 89.9%.

As to `Cc1cc(C)c2cc(CNCc3cccnc3)c(Cl)nc2c1`, the IC50 with Plasmodium falciparum [1] is above 20 µM. Besides, the viability at 20 µM in data set [2] worked out at 77.2%.

With `COc1ccc2nc(OC)c(CN(Cc3ccccn3)Cc3cc4cc(OC)ccc4nc3OC)cc2c1`, in the data set with Plasmodium falciparum [1], the IC50 came to 3.4 µM. For the same molecule, in data set [2], the viability at 20 µM was 79.5%.

Take `Clc1nc2ccccc2cc1CN(Cc1ccccn1)Cc1cc2ccccc2nc1Cl`: the IC50 in the data set with Plasmodium falciparum [1] is above 20 µM. In data set [2], the viability at 20 µM is 90.6%.

In the case of `COc1nc2cc(C)cc(C)c2cc1CNCc1cccs1`, in the data set with Plasmodium falciparum [1], the IC50 is above 20 µM. Further, in data set [2], the viability at 20 µM stood at 87.5%.

As for `COc1ccc2nc(Cl)c(CN(Cc3ccccn3)Cc3cc4cc(OC)ccc4nc3Cl)cc2c1`, the IC50 in the data set on Plasmodium falciparum [1] is above 20 µM. In addition, the viability at 20 µM in data set [2] turned out to be 83.8%.

On to `C=C[C@H]1CN2CC[C@H]1C[C@H]2[C@H](O)c1ccnc2ccc(OC)cc12` [QUININE], for which, in the data set with Plasmodium falciparum [3], the IC50 came to 0.826 µM.
